Assay results reported in ChEMBL document CHEMBL3352487, “Synthesis, antibacterial activity, and biological evaluation of formyl hydroxyamino derivatives as novel potent peptide deformylase inhibitors against drug-resistant bacteria” (Eur J Med Chem, 2014).
Values after ≈ are worked out from the molar mass of the structure shown.

What was measured:
Format in all cases: functional
Staphylococcus aureus [1] = assay: Antimicrobial activity against Staphylococcus aureus OXFORD after 24 hrs by broth microdilution method
Summary of the method: (§1)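 Broth microdilution following NCCLS M7-A4, using ATCC strains and clinical isolates from a provincial hospital.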

Staphylococcus aureus [2] = assay: Antimicrobial activity against Staphylococcus aureus WCUH29 after 24 hrs by broth microdilution method; settings: WCUH29, 24 h
Summary of the method: (§2)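 Broth microdilution following NCCLS M7-A4; ATCC strains and clinical isolates from a provincial hospital.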

Enterococcus faecalis = assay: Antimicrobial activity against Enterococcus faecalis Isolate 1 after 24 hrs by broth microdilution method; settings: Isolate 1, 24 h; summary of the method: as §2
Enterococcus faecium = assay: Antimicrobial activity against Enterococcus faecium X7501 after 24 hrs by broth microdilution method; settings: X7501, 24 h; summary of the method: as §2
Haemophilus influenzae [3] = assay: Antimicrobial activity against Haemophilus influenzae Q1 after 24 hrs by broth microdilution method; settings: Q1, 24 h; summary of the method: as §2
Haemophilus influenzae [4] = assay: Antimicrobial activity against Haemophilus influenzae H128 after 24 hrs by broth microdilution method; settings: H128, 24 h; summary of the method: as §2
Haemophilus influenzae [5] = assay: Antimicrobial activity against AcrA-deficient Haemophilus influenzae H128 after 24 hrs by broth microdilution method; settings: H128, 24 h; summary of the method: as §2
Moraxella catarrhalis = assay: Antimicrobial activity against Moraxella catarrhalis 1502 after 24 hrs by broth microdilution method; settings: Moraxella catarrhalis, 1502, 24 h; summary of the method: as §2
Streptococcus pneumoniae [6] = assay: Antimicrobial activity against Streptococcus pneumoniae 1629 after 24 hrs by broth microdilution method; settings: Streptococcus pneumoniae, 1629, 24 h; summary of the method: as §2
Streptococcus pneumoniae [7] = assay: Antimicrobial activity against Streptococcus pneumoniae N1387 after 24 hrs by broth microdilution method; settings: N1387, 24 h; summary of the method: as §2
Streptococcus pneumoniae [8] = assay: Antimicrobial activity against Streptococcus pneumoniae ERY2 after 24 hrs by broth microdilution method; settings: ERY2, 24 h; summary of the method: as §2
Escherichia coli = assay: Antimicrobial activity against Escherichia coli isolate 3 after 24 hrs by broth microdilution method; settings: isolate 3, 24 h; summary of the method: as §2
Streptococcus pyogenes [9] = assay: Antimicrobial activity against Streptococcus pyogenes 1307006P after 24 hrs by broth microdilution method; summary of the method: as §2
Streptococcus pyogenes [10] = assay: Antimicrobial activity against Streptococcus pyogenes 1308007P after 24 hrs by broth microdilution method; summary of the method: as §2
Staphylococcus aureus [11] = assay: Antimicrobial activity against Staphylococcus aureus ATCC 29213 after 24 hrs by broth microdilution method; settings: ATCC 29213, 24 h; summary of the method: as §2
Staphylococcus aureus [12] = assay: Antimicrobial activity against Staphylococcus aureus isolate A53 after 24 hrs by broth microdilution method; settings: isolate A53, 24 h; summary of the method: as §1
Staphylococcus aureus [13] = assay: Antimicrobial activity against Staphylococcus aureus isolate CARTER 37 after 24 hrs by broth microdilution method; settings: isolate CARTER 37, 24 h; summary of the method: as §1
Staphylococcus aureus [14] = assay: Antimicrobial activity against Staphylococcus aureus isolate CL 939 after 24 hrs by broth microdilution method; settings: isolate CL 939, 24 h; summary of the method: as §1
Staphylococcus aureus [15] = assay: Antimicrobial activity against Staphylococcus aureus isolate Ealing 23 after 24 hrs by broth microdilution method; settings: isolate Ealing 23, 24 h; summary of the method: as §1
Staphylococcus aureus [16] = assay: Antimicrobial activity against Staphylococcus aureus isolate Ealing 32 after 24 hrs by broth microdilution method; settings: isolate Ealing 32, 24 h; summary of the method: as §2
Staphylococcus aureus [17] = assay: Antimicrobial activity against Staphylococcus aureus isolate F89 after 24 hrs by broth microdilution method; settings: isolate F89, 24 h; summary of the method: as §2
Staphylococcus aureus [18] = assay: Antimicrobial activity against Staphylococcus aureus isolate MILES HALL after 24 hrs by broth microdilution method; summary of the method: as §1
Staphylococcus aureus [19] = assay: Antimicrobial activity against Staphylococcus aureus isolate RN4220 pmz1 after 24 hrs by broth microdilution method; settings: isolate RN4220 pmz1, 24 h; summary of the method: as §1
Staphylococcus aureus [20] = assay: Antimicrobial activity against Staphylococcus aureus isolate RUSSELL after 24 hrs by broth microdilution method; summary of the method: as §1
Staphylococcus aureus [21] = assay: Antimicrobial activity against Staphylococcus aureus isolate Smith ATCC 13709 after 24 hrs by broth microdilution method; settings: isolate Smith ATCC 13709, 24 h; summary of the method: as §1
Staphylococcus aureus [22] = assay: Antimicrobial activity against Staphylococcus aureus isolate SWEETING after 24 hrs by broth microdilution method; summary of the method: as §1
Staphylococcus aureus [23] = assay: Antimicrobial activity against Staphylococcus aureus isolate CL 1033 after 24 hrs by broth microdilution method; settings: isolate CL 1033, 24 h; summary of the method: as §2
Staphylococcus aureus [24] = assay: Antimicrobial activity against Staphylococcus aureus isolate CL 938 after 24 hrs by broth microdilution method; settings: isolate CL 938, 24 h; summary of the method: as §2
Staphylococcus aureus [25] = assay: Antimicrobial activity against Staphylococcus aureus isolate MN 1255 after 24 hrs by broth microdilution method; settings: isolate MN 1255, 24 h; summary of the method: as §2
Staphylococcus aureus [26] = assay: Antimicrobial activity against Staphylococcus aureus isolate NEQAS 4026 after 24 hrs by broth microdilution method; settings: isolate NEQAS 4026, 24 h; summary of the method: as §2
Staphylococcus aureus [27] = assay: Antimicrobial activity against Staphylococcus aureus isolate OGA833 after 24 hrs by broth microdilution method; settings: isolate OGA833, 24 h; summary of the method: as §2
Staphylococcus aureus [28] = assay: Antimicrobial activity against Staphylococcus aureus isolate PAV 5 after 24 hrs by broth microdilution method; settings: isolate PAV 5, 24 h; summary of the method: as §2
Staphylococcus aureus [29] = assay: Antimicrobial activity against Staphylococcus aureus isolate RN1024 after 24 hrs by broth microdilution method; settings: isolate RN1024, 24 h; summary of the method: as §1
Staphylococcus aureus [30] = assay: Antimicrobial activity against Staphylococcus aureus isolate RN1030 after 24 hrs by broth microdilution method; settings: isolate RN1030, 24 h; summary of the method: as §1
Staphylococcus aureus [31] = assay: Antimicrobial activity against Staphylococcus aureus isolate 306 after 24 hrs by broth microdilution method; settings: isolate 306, 24 h; summary of the method: as §2
Staphylococcus aureus [32] = assay: Antimicrobial activity against Staphylococcus aureus isolate 68/8684 after 24 hrs by broth microdilution method; settings: isolate 68/8684, 24 h; summary of the method: as §2
Staphylococcus aureus [33] = assay: Antimicrobial activity against Staphylococcus aureus isolate 929003 after 24 hrs by broth microdilution method; settings: isolate 929003, 24 h; summary of the method: as §2
Staphylococcus aureus [34] = assay: Antimicrobial activity against Staphylococcus aureus isolate 929035 after 24 hrs by broth microdilution method; settings: isolate 929035, 24 h; summary of the method: as §2
Staphylococcus aureus [35] = assay: Antimicrobial activity against Staphylococcus aureus isolate 934324 after 24 hrs by broth microdilution method; settings: isolate 934324, 24 h; summary of the method: as §2
Staphylococcus aureus [36] = assay: Antimicrobial activity against Staphylococcus aureus isolate 934334 after 24 hrs by broth microdilution method; settings: isolate 934334, 24 h; summary of the method: as §2
Staphylococcus aureus [37] = assay: Antimicrobial activity against Staphylococcus aureus isolate 934335 after 24 hrs by broth microdilution method; settings: isolate 934335, 24 h; summary of the method: as §2
Staphylococcus aureus [38] = assay: Antimicrobial activity against Staphylococcus aureus isolate 934387 after 24 hrs by broth microdilution method; settings: isolate 934387, 24 h; summary of the method: as §1
Staphylococcus aureus [39] = assay: Antimicrobial activity against Staphylococcus aureus isolate NEQAS 4158 after 24 hrs by broth microdilution method; settings: isolate NEQAS 4158, 24 h; summary of the method: as §2

SMILES: CC1(C)S[C@@H]2[C@H](NC(=O)[C@H](N)c3ccc(O)cc3)C(=O)N2[C@H]1C(=O)O [AMOXICILLIN]
- MIC (Staphylococcus aureus [1]): 0.125 µg/mL (≈ 0.342 µM)
- MIC (Staphylococcus aureus [2]): 64 µg/mL (≈ 175 µM)
- MIC (Enterococcus faecalis): 0.5 µg/mL (≈ 1.37 µM)
- MIC (Enterococcus faecium): 16 µg/mL (≈ 43.8 µM)
- MIC (Haemophilus influenzae [3]): 0.25 µg/mL (≈ 0.684 µM)
- MIC (Haemophilus influenzae [4]): 32 µg/mL (≈ 87.6 µM)
- MIC (Haemophilus influenzae [5]): 64 µg/mL (≈ 175 µM)
- MIC (Moraxella catarrhalis): ≤ 0.06 µg/mL
- MIC (Streptococcus pneumoniae [6]): ≤ 0.06 µg/mL
- MIC (Streptococcus pneumoniae [7]): 2 µg/mL (≈ 5.47 µM)
- MIC (Streptococcus pneumoniae [8]): ≤ 0.06 µg/mL
- MIC (Escherichia coli): 1 µg/mL (≈ 2.74 µM)
- MIC (Streptococcus pyogenes [9]): ≤ 0.06 µg/mL
- MIC (Streptococcus pyogenes [10]): ≤ 0.06 µg/mL
- MIC (Staphylococcus aureus [11]): 1 µg/mL (≈ 2.74 µM)
- MIC (Staphylococcus aureus [12]): 0.125 µg/mL (≈ 0.342 µM)
- MIC (Staphylococcus aureus [13]): 0.25 µg/mL (≈ 0.684 µM)
- MIC (Staphylococcus aureus [14]): 2 µg/mL (≈ 5.47 µM)
- MIC (Staphylococcus aureus [15]): 0.5 µg/mL (≈ 1.37 µM)
- MIC (Staphylococcus aureus [16]): 1 µg/mL (≈ 2.74 µM)
- MIC (Staphylococcus aureus [17]): 2 µg/mL (≈ 5.47 µM)
- MIC (Staphylococcus aureus [18]): 0.25 µg/mL (≈ 0.684 µM)
- MIC (Staphylococcus aureus [19]): 0.125 µg/mL (≈ 0.342 µM)
- MIC (Staphylococcus aureus [20]): > 16 µg/mL
- MIC (Staphylococcus aureus [21]): 0.125 µg/mL (≈ 0.342 µM)
- MIC (Staphylococcus aureus [22]): 0.125 µg/mL (≈ 0.342 µM)
- MIC (Staphylococcus aureus [23]): > 16 µg/mL
- MIC (Staphylococcus aureus [24]): > 16 µg/mL
- MIC (Staphylococcus aureus [25]): > 16 µg/mL
- MIC (Staphylococcus aureus [26]): > 16 µg/mL
- MIC (Staphylococcus aureus [27]): > 16 µg/mL
- MIC (Staphylococcus aureus [28]): > 16 µg/mL
- MIC (Staphylococcus aureus [29]): > 16 µg/mL
- MIC (Staphylococcus aureus [30]): > 16 µg/mL
- MIC (Staphylococcus aureus [31]): > 16 µg/mL
- MIC (Staphylococcus aureus [32]): > 16 µg/mL
- MIC (Staphylococcus aureus [33]): > 16 µg/mL
- MIC (Staphylococcus aureus [34]): > 16 µg/mL
- MIC (Staphylococcus aureus [35]): > 16 µg/mL
- MIC (Staphylococcus aureus [36]): > 16 µg/mL
- MIC (Staphylococcus aureus [37]): > 16 µg/mL
- MIC (Staphylococcus aureus [38]): > 16 µg/mL
- MIC (Staphylococcus aureus [39]): > 16 µg/mL
